The results in this text go back to ChEMBL document CHEMBL1142419, “Antimycobacterial activities of novel 2-(sub)-3-fluoro/nitro-5,12-dihydro-5-oxobenzothiazolo[3,2-a]quinoline-6-carboxylic acid” (Bioorg Med Chem, 2008).

The subject of one assay is Vero. Put plainly: Cytotoxicity against african green monkey Vero cells after 72 hrs by MTT assay. It is filed as cell-based. Conditions: Chlorocebus sabaeus. The essentials:
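Vero mammalian cells were exposed to compounds for 72 h, with testing at 62.5 µg/ml. Viability was read as cellular conversion of MTT to formazan (non-radioactive cell proliferation kit), and IC50 was reported.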

Assay [1] relates to Mycobacterium tuberculosis. Put plainly: Antimycobacterial activity against Mycobacterium tuberculosis H37Rv by agar dilution method. It counts as functional. Put shortly: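 MIC by agar dilution on Middlebrook 7H11 agar supplemented with OADC, following an NCCLS-like procedure, run in duplicate. The MDR-TB clinical isolate was resistant to isoniazid, rifampicin, ethambutol and ofloxacin.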

Assay [2] relates to Mycolicibacterium smegmatis. Put plainly: Antimycobacterial activity against Mycobacterium smegmatis MC2 by agar dilution method. It counts as functional. Put shortly: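 Agar dilution on Middlebrook 7H11 agar supplemented with OADC, following an NCCLS-like procedure; MIC determined in duplicate against M. smegmatis ATCC 14468 (MC²).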
Assay [3] in a line: Inhibition of Mycobacterium smegmatis DNA gyrase supercoiling activity. Set-up: species or system Mycolicibacterium smegmatis.

≈ marks a conversion by molar mass, not a printed value.

The compound `O=C(O)c1c(=O)c2cc(F)c(N3CCN(C(c4ccccc4)c4ccc(Cl)cc4)CC3)cc2n2c1sc1ccccc12` (stereo unspecified) came in with an IC50 in the assay with Vero of 104 µM. For the same compound, the figures for the MIC in assay [1] and in assay [2] were 2.61 µM (≈ 1.56 µg/mL) and 10.4 µM (≈ 6.25 µg/mL), respectively.

With `Cc1onc(-c2c(F)cccc2F)c1C(=O)N1CCN(c2cc3c(cc2[N+](=O)[O-])c(=O)c(C(=O)O)c2sc4ccccc4n23)CC1`, the MIC in assay [1] was determined as 4.85 µM (≈ 3.13 µg/mL); in assay [2], 77.5 µM (≈ 50 µg/mL).

On to `O=C(O)c1c(=O)c2cc(F)c(N3CCC(n4c(=O)[nH]c5cc(Cl)ccc54)CC3)cc2n2c1sc1ccccc12`, for which the MIC in assay [1] amounted to 2.77 µM (≈ 1.56 µg/mL); in assay [2], 44.4 µM (≈ 25 µg/mL).

`CCN(CC)C(=O)C1CCCN(c2cc3c(cc2[N+](=O)[O-])c(=O)c(C(=O)O)c2sc4ccccc4n23)C1` (stereo unspecified) showed an IC50 in the assay with Vero of 59.8 µM. Moreover, the MIC amounted to 2.99 µM (≈ 1.56 µg/mL) in assay [1] and 95.7 µM (≈ 50 µg/mL) in assay [2].

Consider `O=C(O)c1c(=O)c2cc([N+](=O)[O-])c(N3CCN(C(=O)c4ccco4)CC3)cc2n2c1sc1ccccc12`, for which the minimum inhibitory concentration (MIC) in assay [1] stood at 6.04 µM (≈ 3.13 µg/mL); in assay [2], 48.2 µM (≈ 25 µg/mL).

On to `O=C(O)c1cn2c(n1)CN(c1cc3c(cc1[N+](=O)[O-])c(=O)c(C(=O)O)c1sc4ccccc4n13)CC2`, for which the IC50 in the assay on Vero was found to be 124 µM. For the same compound, the results for the MIC in assay [1] and in assay [2] were 1.54 µM (≈ 0.778 µg/mL) and 98.2 µM (≈ 49.6 µg/mL), respectively.

With `Cc1onc(-c2c(F)cccc2F)c1C(=O)N1CCN(c2cc3c(cc2F)c(=O)c(C(=O)O)c2sc4ccccc4n23)CC1`, the results for the MIC in assay [1] and in assay [2] were 2.52 µM (≈ 1.56 µg/mL) and 40.4 µM (≈ 25 µg/mL), respectively.

For `O=C(O)c1c(=O)c2cc(F)c(N3CCSCC3)cc2n2c1sc1ccccc12`, the MIC came out at 3.76 µM (≈ 1.56 µg/mL) in assay [1] and 7.55 µM (≈ 3.13 µg/mL) in assay [2].

With `COc1ccc(CC2C3=C(CCCC3)CCN2c2cc3c(cc2[N+](=O)[O-])c(=O)c(C(=O)O)c2sc4ccccc4n23)cc1` (stereo unspecified), the MIC was 10.5 µM (≈ 6.25 µg/mL) in assay [1] and 83.9 µM (≈ 50 µg/mL) in assay [2].

As for `CN1CCN(c2cc3c(cc2[N+](=O)[O-])c(=O)c(C(=O)O)c2sc4ccccc4n23)CC1c1ccccc1` (stereo unspecified), the MIC is 12.2 µM (≈ 6.25 µg/mL) in assay [1] and 97.2 µM (≈ 50 µg/mL) in assay [2].

In turn, `CC(C)(C)NC(=O)C1c2ccccc2CCN1c1cc2c(cc1F)c(=O)c(C(=O)O)c1sc3ccccc3n12` (stereo unspecified) had an IC50 in the assay on Vero of 115 µM. For the same compound, the MIC in assay [1] was found to be 2.87 µM (≈ 1.56 µg/mL); in assay [2], 46 µM (≈ 25 µg/mL).

As to `COc1cc2c(cc1OC)CN(c1cc3c(cc1[N+](=O)[O-])c(=O)c(C(=O)O)c1sc4ccccc4n13)CC2`, half-maximal inhibition in the assay on Vero (IC50) required 118 µM. Also, the minimal inhibitory concentration (MIC) turned out to be 1.47 µM (≈ 0.781 µg/mL) in assay [1] and 47 µM (≈ 25 µg/mL) in assay [2].

`CC(C)(C)NC(=O)C1c2ccccc2CCN1c1cc2c(cc1[N+](=O)[O-])c(=O)c(C(=O)O)c1sc3ccccc3n12` (stereo unspecified): the MIC in assay [1] was 2.73 µM (≈ 1.56 µg/mL); in assay [2], 43.8 µM (≈ 25 µg/mL).

The compound `O=C(O)c1c(=O)c2cc([N+](=O)[O-])c(N3CCC4(CC3)OCCO4)cc2n2c1sc1ccccc12` yielded an IC50 in the assay on Vero of 130 µM. In addition, the results for the MIC in assay [1] and in assay [2] were 1.62 µM (≈ 0.78 µg/mL) and 104 µM (≈ 50 µg/mL), respectively.

As for `O=C(O)c1c(=O)c2cc([N+](=O)[O-])c(N3CCC(n4c(=O)[nH]c5cc(Cl)ccc54)CC3)cc2n2c1sc1ccccc12`, the MIC in assay [1] came to 5.31 µM (≈ 3.13 µg/mL); in assay [2], 84.8 µM (≈ 50 µg/mL).

In the case of `O=C(O)c1c(=O)c2cc(F)c(N3CCC(N4CCCCC4)CC3)cc2n2c1sc1ccccc12`, the figures for the IC50 (in assay [3]; in the assay with Vero) were more than 50 µg/mL and 130 µM, respectively. Moreover, the MIC in assay [1] was found to be 0.39 µM (≈ 0.187 µg/mL); in assay [2], 6.53 µM (≈ 3.13 µg/mL).

`O=C(O)c1c(=O)c2cc(F)c(N3CCN(Cc4ccc5c(c4)OCO5)CC3)cc2n2c1sc1ccccc12` came in with an IC50 with Vero of more than 118 µM. Also, the figures for the MIC in assay [1] and in assay [2] were 1.47 µM (≈ 0.781 µg/mL) and 5.89 µM (≈ 3.13 µg/mL), respectively.

`O=C(O)c1c(=O)c2cc([N+](=O)[O-])c(N3CCC(O)(c4ccc(Cl)cc4)CC3)cc2n2c1sc1ccccc12` yielded an IC50 with Vero of 114 µM. The MIC was 2.84 µM (≈ 1.56 µg/mL) in assay [1] and 90.9 µM (≈ 50 µg/mL) in assay [2].

Turning to `COc1cc2c(cc1OC)CN(c1cc3c(cc1F)c(=O)c(C(=O)O)c1sc4ccccc4n13)CC2`, the IC50 in the assay on Vero is more than 124 µM. The MIC in assay [1] came to 1.55 µM (≈ 0.782 µg/mL); in assay [2], 6.2 µM (≈ 3.13 µg/mL).

For `O=C(O)c1cn2c(n1)CN(c1cc3c(cc1F)c(=O)c(C(=O)O)c1sc4ccccc4n13)CC2`, the IC50 in the assay on Vero is more than 131 µM. Moreover, the MIC in assay [1] amounted to 3.26 µM (≈ 1.56 µg/mL); in assay [2], 52.2 µM (≈ 25 µg/mL).

`O=C(O)c1c(=O)c2cc([N+](=O)[O-])c(N3CCC(N4CCCCC4)CC3)cc2n2c1sc1ccccc12`: in the assay on Vero, half-maximal inhibition (IC50) required 61.7 µM. For the same compound, the MIC in assay [1] was 3.08 µM (≈ 1.56 µg/mL); in assay [2], 98.7 µM (≈ 50 µg/mL).

For the compound `CN1CCN(c2cc3c(cc2F)c(=O)c(C(=O)O)c2sc4ccccc4n23)CC1c1ccccc1` (stereo unspecified), the MIC in assay [1] was found to be 12.8 µM (≈ 6.25 µg/mL); in assay [2] it was 103 µM (≈ 50 µg/mL).

Turning to `CC1CN(c2cc3c(cc2[N+](=O)[O-])c(=O)c(C(=O)O)c2sc4ccccc4n23)CC(C)O1` (stereo unspecified), the values for the MIC in assay [1] and in assay [2] were 6.9 µM (≈ 3.13 µg/mL) and 110 µM (≈ 50 µg/mL), respectively.

Regarding `O=C(O)c1c(=O)c2cc(F)c(N3CCN(C(=O)C4COc5ccccc5O4)CC3)cc2n2c1sc1ccccc12` (stereo unspecified), the IC50 in assay [3] is more than 50 µg/mL; in the assay on Vero, 112 µM. Also, the minimum inhibitory concentration (MIC) worked out at 1.39 µM (≈ 0.778 µg/mL) in assay [1] and 2.79 µM (≈ 1.56 µg/mL) in assay [2].

`CC(C)(C)OC(=O)NC1C2CN(c3cc4c(cc3[N+](=O)[O-])c(=O)c(C(=O)O)c3sc5ccccc5n34)CC21` (stereo unspecified) yielded an IC50 in the assay with Vero of 58.2 µM. The figures for the MIC in assay [1] and in assay [2] were 2.91 µM (≈ 1.56 µg/mL) and 93.2 µM (≈ 50 µg/mL), respectively.

Compound `O=C(O)c1c(=O)c2cc([N+](=O)[O-])c(N3CCN(C(c4ccccc4)c4ccc(Cl)cc4)CC3)cc2n2c1sc1ccccc12` (stereo unspecified) registered an IC50 in the assay on Vero of 50 µM. Also, the MIC in assay [1] turned out to be 5.01 µM (≈ 3.13 µg/mL); in assay [2] it was 40 µM (≈ 25 µg/mL).

Regarding `O=C(O)c1c(=O)c2cc([N+](=O)[O-])c(N3CCN(C(=O)C4COc5ccccc5O4)CC3)cc2n2c1sc1ccccc12` (stereo unspecified), the MIC was determined as 10.7 µM (≈ 6.25 µg/mL) in assay [1] and 85.2 µM (≈ 50 µg/mL) in assay [2].

In the case of `COc1ccc(CC2C3=C(CCCC3)CCN2c2cc3c(cc2F)c(=O)c(C(=O)O)c2sc4ccccc4n23)cc1` (stereo unspecified), the figures for the MIC in assay [1] and in assay [2] were 5.5 µM (≈ 3.13 µg/mL) and 44 µM (≈ 25 µg/mL), respectively.

`O=C(O)c1c(=O)c2cc([N+](=O)[O-])c(N3CCN(Cc4ccc5c(c4)OCO5)CC3)cc2n2c1sc1ccccc12`: 112 µM corresponded to half-maximal inhibition in the assay with Vero (IC50). For the same compound, the MIC in assay [1] came to 5.6 µM (≈ 3.13 µg/mL); in assay [2], 44.8 µM (≈ 25 µg/mL).

For `CC(C)(C)OC(=O)NC1C2CN(c3cc4c(cc3F)c(=O)c(C(=O)O)c3sc5ccccc5n34)CC21` (stereo unspecified), the IC50 was 50 µg/mL (≈ 98.1 µM) in assay [3] and more than 113 µM in the assay on Vero. Besides, the values for the MIC in assay [1] and in assay [2] were 0.37 µM (≈ 0.189 µg/mL) and 6.14 µM (≈ 3.13 µg/mL), respectively.

For the compound `O=C(O)c1c(=O)c2cc([N+](=O)[O-])c(N3CCSCC3)cc2n2c1sc1ccccc12`, the MIC in assay [1] came out at 7.09 µM (≈ 3.13 µg/mL); in assay [2], 113 µM (≈ 50 µg/mL).

With `CC1CN(c2cc3c(cc2F)c(=O)c(C(=O)O)c2sc4ccccc4n23)CC(C)O1` (stereo unspecified), the results for the MIC in assay [1] and in assay [2] were 7.34 µM (≈ 3.13 µg/mL) and 29.3 µM (≈ 12.5 µg/mL), respectively.

Turning to `O=C(O)c1c(=O)c2cc(F)c(N3CCN(C(=O)c4ccco4)CC3)cc2n2c1sc1ccccc12`, the MIC in assay [1] stood at 6.37 µM (≈ 3.13 µg/mL); in assay [2], 50.9 µM (≈ 25 µg/mL).
